Measured values as given in ChEMBL document CHEMBL2086248, “Synthesis of some novel 1-(2-naphthyl)-2-(imidazol-1-yl)ethanone oxime ester derivatives and evaluation of their anticonvulsant activity” (Eur J Med Chem, 2012).
Active and inactive are the calls of the source.

Key:
Mus musculus [1] = assay: Neurotoxicity in mouse assessed as motor impairment at 30 mg/kg, ip after 0.5 hrs by rotarod test; assay type: toxicity, organism-based; design: dose 30 mg/kg, route intraperitoneal; conditions: in vivo
Summary of the method: (§1)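 Swiss albino mice (20-24 g) were dosed ip with a suspension in 30% aqueous PEG 400 and tested 0.5 h or 4 h later. They were placed on a knurled wooden rod 1 inch in diameter, rotating at 6 rpm. Toxicity meant failure to stay on the rod for at least 1 min in each of three trials. Scored as number toxic/number tested (4 mice at 0.5 h, 2 at 4 h).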

Mus musculus [2] = assay: Neurotoxicity in mouse assessed as motor impairment at 100 mg/kg, ip after 0.5 hrs by rotarod test; assay type: toxicity, organism-based; design: dose 100 mg/kg, route intraperitoneal; conditions: in vivo; summary of the method: as §1
Mus musculus [3] = assay: Neurotoxicity in mouse assessed as motor impairment at 300 mg/kg, ip after 0.5 hrs by rotarod test; assay type: toxicity, organism-based; design: dose 300 mg/kg, route intraperitoneal; conditions: in vivo; summary of the method: as §1
Mus musculus [4] = assay: Neurotoxicity in mouse assessed as motor impairment at 30 mg/kg, ip after 4 hrs by rotarod test; assay type: toxicity, organism-based; design: dose 30 mg/kg, route intraperitoneal; conditions: in vivo; summary of the method: as §1
Mus musculus [5] = assay: Neurotoxicity in mouse assessed as motor impairment at 100 mg/kg, ip after 4 hrs by rotarod test; assay type: toxicity, organism-based; design: dose 100 mg/kg, route intraperitoneal; conditions: in vivo; summary of the method: as §1
Mus musculus [6] = assay: Neurotoxicity in mouse assessed as motor impairment at 300 mg/kg, ip after 4 hrs by rotarod test; assay type: toxicity, organism-based; design: dose 300 mg/kg, route intraperitoneal; conditions: in vivo; summary of the method: as §1
Mus musculus [7] = assay: Anticonvulsant activity in mouse assessed as protection against maximal electroshock-induced seizures at 30 mg/kg, ip after 0.5 hrs; assay type: functional, organism-based; design: dose 30 mg/kg
Summary of the method: (§2)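 Swiss albino mice (20-24 g) received an ip suspension in 30% aqueous PEG 400 and were tested 0.5 h and 4 h after dosing. Shock was delivered through corneal electrodes from a constant current unit, with 0.9% saline dropped into the eyes first. Protection meant abolition of the hind limb tonic extension. Scored as number protected/number tested, one mouse per dose and time.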

Mus musculus [8] = assay: Anticonvulsant activity in mouse assessed as protection against maximal electroshock-induced seizures at 100 mg/kg, ip after 0.5 hrs; assay type: functional, organism-based; design: dose 100 mg/kg; summary of the method: as §2
Mus musculus [9] = assay: Anticonvulsant activity in mouse assessed as protection against maximal electroshock-induced seizures at 300 mg/kg, ip after 0.5 hrs; assay type: functional, organism-based; design: dose 300 mg/kg; summary of the method: as §2
Mus musculus [10] = assay: Anticonvulsant activity in mouse assessed as protection against maximal electroshock-induced seizures at 30 mg/kg, ip after 4 hrs; assay type: functional, organism-based; design: dose 30 mg/kg; summary of the method: as §2
Mus musculus [11] = assay: Anticonvulsant activity in mouse assessed as protection against maximal electroshock-induced seizures at 100 mg/kg, ip after 4 hrs; assay type: functional, organism-based; design: dose 100 mg/kg; summary of the method: as §2
Mus musculus [12] = assay: Anticonvulsant activity in mouse assessed as protection against maximal electroshock-induced seizures at 300 mg/kg, ip after 4 hrs; assay type: functional, organism-based; design: dose 300 mg/kg; summary of the method: as §2
Mus musculus [13] = assay: Anticonvulsant activity in mouse assessed as protection against subcutaneous pentylenetetrazole-induced seizures at 30 mg/kg, ip after 0.5 hrs; assay type: functional, organism-based; design: dose 30 mg/kg
Summary of the method: (§3)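 Swiss albino mice (20-24 g) were dosed ip with a suspension in 30% aqueous PEG 400 and challenged 0.5 h or 4 h later. Protection meant no threshold seizure (clonic spasms lasting at least 5 s). Scored as number protected/number tested, one mouse per dose and time.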

Mus musculus [14] = assay: Anticonvulsant activity in mouse assessed as protection against subcutaneous pentylenetetrazole-induced seizures at 100 mg/kg, ip after 0.5 hrs; assay type: functional, organism-based; design: dose 100 mg/kg; summary of the method: as §3
Mus musculus [15] = assay: Anticonvulsant activity in mouse assessed as protection against subcutaneous pentylenetetrazole-induced seizures at 300 mg/kg, ip after 0.5 hrs; assay type: functional, organism-based; design: dose 300 mg/kg; summary of the method: as §3
Mus musculus [16] = assay: Anticonvulsant activity in mouse assessed as protection against subcutaneous pentylenetetrazole-induced seizures at 30 mg/kg, ip after 4 hrs; assay type: functional, organism-based; design: dose 30 mg/kg; summary of the method: as §3
Mus musculus [17] = assay: Anticonvulsant activity in mouse assessed as protection against subcutaneous pentylenetetrazole-induced seizures at 300 mg/kg, ip after 4 hrs; assay type: functional, organism-based; design: dose 300 mg/kg; summary of the method: as §3
Mus musculus [18] = assay: Anticonvulsant activity in mouse assessed as protection against subcutaneous pentylenetetrazole-induced seizures at 100 mg/kg, ip after 4 hrs; assay type: functional, organism-based; design: dose 100 mg/kg; summary of the method: as §3

Compound	Activity (Mus musculus [1])	Activity (Mus musculus [2])	Activity (Mus musculus [3])	Activity (Mus musculus [4])	Activity (Mus musculus [5])	Activity (Mus musculus [6])	Activity (Mus musculus [7])	Activity (Mus musculus [8])	Activity (Mus musculus [9])	Activity (Mus musculus [10])	Activity (Mus musculus [11])	Activity (Mus musculus [12])	Activity (Mus musculus [13])	Activity (Mus musculus [14])	Activity (Mus musculus [15])	Activity (Mus musculus [16])	Activity (Mus musculus [17])	Activity (Mus musculus [18])
O=C1NC(=O)C(c2ccccc2)(c2ccccc2)N1 [PHENYTOIN]	Non-toxic	Non-toxic	Toxic	Non-toxic	Toxic	Toxic	Active	Active	Active	Active	Active	Active	inactive	inactive	inactive	inactive	inactive	inactive
O=C(O/N=C(\Cn1ccnc1)c1ccc2ccccc2c1)c1ccccc1	Non-toxic	Non-toxic	Non-toxic	Non-toxic	Non-toxic	Non-toxic	inactive	Active	Active	Active	Active	Active	inactive	inactive	inactive	inactive	Active	inactive
O=C(O/N=C(\Cn1ccnc1)c1ccc2ccccc2c1)c1ccccc1Cl	Non-toxic	Non-toxic	Non-toxic	Non-toxic	Non-toxic	Non-toxic	inactive	Active	Active	inactive	inactive	inactive	inactive	inactive	inactive	inactive	inactive	inactive
NC(=O)N1c2ccccc2C=Cc2ccccc21 [CARBAMAZEPINE]	Non-toxic	Non-toxic	Toxic	Non-toxic	Non-toxic	Non-toxic	Active	Active	Active	inactive	Active	Active	inactive	inactive	Active	inactive	Active	Active
O=C(O/N=C(\Cn1ccnc1)c1ccc2ccccc2c1)c1cccc([N+](=O)[O-])c1	Non-toxic	Non-toxic	Non-toxic	Non-toxic	Non-toxic	Non-toxic	inactive	inactive	inactive	inactive	inactive	Active	inactive	inactive	inactive	inactive	inactive	inactive
O=C(O/N=C(\Cn1ccnc1)c1ccc2ccccc2c1)c1cccc(Cl)c1	Non-toxic	Non-toxic	Non-toxic	Non-toxic	Non-toxic	Non-toxic	inactive	Active	Active	inactive	Active	Active	inactive	inactive	inactive	inactive	inactive	inactive
